Measured values from article PMC9291822 (British Journal of Clinical Pharmacology, 2021).
Entries after “also recorded” stand apart in the source; their conditions may differ. Like-named read-outs stand apart in the source and are kept apart here.

Columns and labels:
[1] = format: in vivo, human
In short: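 Adults aged 18–75 with hepatic impairment (Child–Pugh A/B/C, also reclassified by NCI Organ Dysfunction Working Group criteria) or normal function, matched on age, weight and sex. Overnight fast (≥10 h), single oral 200 mg (2 × 100 mg tablets), fasting ≥4 h post-dose. Plasma sampled predose to 72 h; parent and metabolite measured by validated LC-MS/MS (LLOQ ~1.00 ng/mL). Noncompartmental analysis; GM ratios vs normal with 90% CIs.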

[2] = test system: human plasma proteins; experiment: Plasma protein binding by ultrafiltration, 3 h postdose samples; format: in vitro ADME
[3] = Safety assessments and adverse events after single-dose capmatinib; format: in vivo, human
In short: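 Single oral 200 mg dose; participants confined from day −1 to day 4. Haematology, chemistry, coagulation and urinalysis at screening, baseline, days 1–2 and end of treatment; vital signs on days 1–3. Triplicate 12-lead ECGs. AEs/SAEs recorded with severity and relatedness, graded per CTCAE v4.03. Phone follow-up at 30 days post-dose.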

[4] = single oral dose 200 mg, mild, Child–Pugh A (n = 6)
[5] = single oral dose 200 mg, moderate, Child–Pugh B (n = 8)
[6] = single oral dose 200 mg, normal (n = 9)
[7] = single oral dose 200 mg, severe, Child–Pugh C (n = 6)

CNC(=O)c1ccc(-c2cnc3ncc(Cc4ccc5ncccc5c4)n3n2)cc1F [capmatinib]
increase in GM AUCinf, AUClast and Cmax vs. normal group ([1]; NCI classification, both mild and moderate groups): 26–46%
increase in GM AUCinf vs. normal group ([1]; NCI classification, mild group): 26%
increase in GM AUClast vs. normal group ([1]; NCI classification, mild group): 27%
increase in GM Cmax vs. normal group ([1]; NCI classification, mild group): 35%
increase in GM Cmax vs. normal group ([1]; NCI classification, moderate group): 46%
AUC(0-inf) ([1]; human, plasma, po, 200 mg, AUCinf, GM, single oral dose 200 mg, normal (n = 9)): 6240 ng·h/mL
AUC(0-t) ([1]; human, plasma, po, 200 mg, AUClast, GM, single oral dose 200 mg, normal (n = 9)): 6190 ng·h/mL
Cmax ([1]; human, plasma, po, 200 mg, Cmax, GM, single oral dose 200 mg, normal (n = 9)): 1740 ng/mL
Vd/F ([1]; human, plasma, po, 200 mg, Vz/F, GM, single oral dose 200 mg, normal (n = 9)): 483 L
half-life ([1]; human, plasma, po, 200 mg, t½, GM, single oral dose 200 mg, normal (n = 9)): 10.4 h
GM exposures vs. normal group, interim PK analysis ([1]; mild and moderate groups, end of stage 1): < 3 fold
GM Vz/F lower vs. normal group ([1]; mild group): 32.9%
GM t½ shorter vs. normal group ([1]; mild group): 48.4%
decrease in GM AUCinf vs. normal group ([1]; mild group): 23.3%
decrease in GM Cmax vs. normal group ([1]; mild group): 27.6%
increase in GM CL/F vs. normal group ([1]; mild group): 30.6%
decrease in GM AUCinf,u vs. normal group ([1]; mild group, unbound): 19.3%
decrease in GM AUClast,u vs. normal group ([1]; mild group, unbound): 19.6%
decrease in GM Cmax,u vs. normal group ([1]; mild group, unbound): 23.9%
GM Vz/F lower vs. normal group ([1]; moderate group): 39.5%
GM t½ shorter vs. normal group ([1]; moderate group): 44.5%
decrease in GM AUCinf vs. normal group ([1]; moderate group): 8.6%
decrease in GM Cmax vs. normal group ([1]; moderate group): 17.2%
increase in GM CL/F vs. normal group ([1]; moderate group): 9.7%
GM Cmax,u, AUClast,u and AUCinf,u vs. normal group ([1]; moderate group, unbound): similar
GM Vz/F lower vs. normal group ([1]; severe group): 53.0%
GM t½ shorter vs. normal group ([1]; severe group): 41.5%
change in GM Cmax vs. normal group ([1]; severe group): remained unchanged; also recorded: remained similar
decrease in GM CL/F vs. normal group ([1]; severe group): 19.1%
increase in GM AUCinf vs. normal group ([1]; severe group): 24%
increase in GM AUCinf,u vs. normal group ([1]; severe group, unbound): 78%
increase in GM AUClast,u vs. normal group ([1]; severe group, unbound): 78%
increase in GM Cmax,u vs. normal group ([1]; severe group, unbound): 46%
CL/F, GM [1, 4]: 41.8 L/h
CL/F, mean (SD) [1, 4]: 42.6 (9.23) L/h
CL/F, GM [1, 5]: 35.1 L/h
CL/F, mean (SD) [1, 5]: 36.6 (11.4) L/h
CL/F, GM [1, 6]: 32.0 L/h
CL/F, mean (SD) [1, 6]: 36.1 (19.1) L/h
CL/F, GM [1, 7]: 25.9 L/h
CL/F, mean (SD) [1, 7]: 28.2 (11.7) L/h
bound to human plasma proteins ([2]; 3 hours postdose samples, across all participants): 96.7%
GM unbound fraction higher vs. normal group ([2]; severe group): ~ 44.8%
AEs, any primary system organ class, maximum Grade 1 ([3]; all participants (N = 31)): 5 (16.1) n (%)
AEs, any primary system organ class, maximum Grade 2 ([3]; all participants (N = 31)): 1 (3.2) n (%)
Diarrhoea ([3]; all participants (N = 31)): 1 (3.2) n (%)
Dizziness ([3]; all participants (N = 31)): 1 (3.2) n (%)
Ear and labyrinth disorders ([3]; all participants (N = 31)): 1 (3.2) n (%)
Flatulence ([3]; all participants (N = 31)): 1 (3.2) n (%)
Gastrointestinal disorders ([3]; all participants (N = 31)): 3 (9.7) n (%)
General disorders and administration site conditions ([3]; all participants (N = 31)): 1 (3.2) n (%)
Headache ([3]; all participants (N = 31)): 2 (6.5) n (%)
Hypoglycaemia ([3]; all participants (N = 31)): 1 (3.2) n (%)
Medical device site dermatitis ([3]; all participants (N = 31)): 1 (3.2) n (%)
Metabolism and nutrition disorders ([3]; all participants (N = 31)): 1 (3.2) n (%)
Nausea ([3]; all participants (N = 31)): 2 (6.5) n (%)
Nervous system disorders ([3]; all participants (N = 31)): 2 (6.5) n (%)
Vertigo ([3]; all participants (N = 31)): 1 (3.2) n (%)
participants with AEs suspected to be capmatinib related ([3]; all participants (N = 31)): 9.7%
severity of AEs suspected to be capmatinib related ([3]; all participants (N = 31)): grade 1
deaths and SAEs ([3]; during study treatment and 30-day follow-up): No deaths and SAEs
AEs, any primary system organ class, maximum Grade 1 ([3]; mild (n = 7)): 2 (28.6) n (%)
AEs, any primary system organ class, maximum Grade 2 ([3]; mild (n = 7)): 1 (14.3) n (%)
Diarrhoea ([3]; mild (n = 7)): 0 n (%)
Dizziness ([3]; mild (n = 7)): 0 n (%)
Ear and labyrinth disorders ([3]; mild (n = 7)): 1 (14.3) n (%)
Flatulence ([3]; mild (n = 7)): 0 n (%)
